According to ChEMBL document CHEMBL1123123, “Orally absorbable cephalosporin antibiotics. 2. Structure-activity studies of bicyclic glycine derivatives of 7-aminodeacetoxycephalosporanic acid” (1985):
≈ marks a conversion by molar mass, not a printed value.

Assays:
Assay type in all cases: functional
Staphylococcus aureus [1] = assay: Antibacterial activity against methicillin resistant Staphylococcus aureus S13E.
How it was run: (§1)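 Agar dilution susceptibility test following a previously published method; value recorded as MIC. Racemic compounds were separated by preparative HPLC and only the R epimers were tested.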

Haemophilus influenzae [2] = assay: The compound was tested for antibacterial activity against sensitive Haemophilus influenzae C.L.
Streptococcus pneumoniae = assay: The compound was tested for antibacterial activity against Streptococcus pneumoniae Park.
Staphylococcus aureus [3] = assay: Antibacterial activity against penicillin G sensitive Staphylococcus aureus X1.1
Staphylococcus aureus [4] = assay: Antibacterial activity against penicillin G resistant Staphylococcus aureus V41.; how it was run: as §1
Haemophilus influenzae [5] = assay: The compound was tested for antibacterial activity against resistant Haemophilus influenzae 76.; how it was run: as §1
Streptococcus = assay: The compound was tested for antibacterial activity against Streptococcus group D X66.
Streptococcus pyogenes = assay: The compound was tested for antibacterial activity against Streptococcus pyogenes C203.
Staphylococcus aureus [6] = assay: Antibacterial activity against methicillin resistant Staphylococcus aureus X400.; how it was run: as §1
[7] = tested on: Staphylococcus epidermidis; assay: The compound was tested for antibacterial activity against Staphylococcus epidermidis EP11.
Staphylococcus aureus [8] = assay: Aantibacterial activity against methicillin resistant Staphylococcus aureus S13E.; how it was run: as §1
Mus musculus [9] = assay: Dose administered subcutaneously in mice infected with Streptococcus pneumoniae; settings: sc
How it was run: (§2)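 Mice were used in groups of 10 and inoculated with S. aureus, S. pyogenes or S. pneumoniae. Drug was given orally or subcutaneously at 1 and 5 h after inoculation. The ED50 was determined from the dosed groups.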

Mus musculus [10] = assay: Dose administered subcutaneously in mice infected with Staphylococcus aureus.; settings: sc; how it was run: as §2
Mus musculus [11] = assay: Dose administered subcutaneously in mice infected with Streptococcus pyogenes; settings: sc; how it was run: as §2
Mus musculus [12] = assay: Dose administered orally in mice infected with Streptococcus pyogenes.; settings: po; how it was run: as §2
Mus musculus [13] = assay: Dose administered orally in mice infected with Staphylococcus aureus.; settings: po; how it was run: as §2
Mus musculus [14] = assay: Dose administered orally in mice infected with Streptococcus pneumoniae; settings: po; how it was run: as §2

**Q.** What does the source list for `CC1=C(C(=O)O)N2C(=O)C(NC(=O)C(N)c3cc4sccc4s3)C2SC1` (stereo not drawn)?
**A.** MIC (Staphylococcus aureus [1]): 64 µg/mL (≈ 156 µM); MIC (Haemophilus influenzae [2]): 64 µg/mL (≈ 156 µM); MIC (Streptococcus pneumoniae): 1 µg/mL (≈ 2.44 µM); MIC (Staphylococcus aureus [3]): 0.5 µg/mL (≈ 1.22 µM); MIC (Staphylococcus aureus [4]): 32 µg/mL (≈ 78.1 µM); MIC (Haemophilus influenzae [5]): 2 µg/mL (≈ 4.88 µM); MIC (Streptococcus): > 64 µg/mL; MIC (Streptococcus pyogenes): 0.25 µg/mL (≈ 0.61 µM); MIC (Staphylococcus aureus [6]): > 64 µg/mL; MIC [7]: 16 µg/mL (≈ 39.1 µM)

**Q.** Which results are given for `CC1=C(C(=O)O)N2C(=O)C(NC(=O)C(N)c3cccc4c(C)csc34)C2SC1` (stereo not drawn)?
**A.** MIC (Haemophilus influenzae [2]): 8 µg/mL (≈ 19.2 µM); MIC (Streptococcus pneumoniae): 2 µg/mL (≈ 4.79 µM); MIC (Staphylococcus aureus [3]): 2 µg/mL (≈ 4.79 µM); MIC (Staphylococcus aureus [4]): 16 µg/mL (≈ 38.3 µM); MIC (Haemophilus influenzae [5]): 1 µg/mL (≈ 2.4 µM); MIC (Streptococcus): 64 µg/mL (≈ 153 µM); MIC (Streptococcus pyogenes): 1 µg/mL (≈ 2.4 µM); MIC (Staphylococcus aureus [6]): 64 µg/mL (≈ 153 µM); MIC (Staphylococcus aureus [8]): 64 µg/mL (≈ 153 µM); MIC [7]: 8 µg/mL (≈ 19.2 µM)

**Q.** What does the source list for `CC1=C(C(=O)O)N2C(=O)C(NC(=O)C(N)c3cc4ccsc4s3)C2SC1` (stereo not drawn)?
**A.** MIC (Staphylococcus aureus [1]): 16 µg/mL (≈ 39.1 µM); MIC (Haemophilus influenzae [2]): 8 µg/mL (≈ 19.5 µM); MIC (Streptococcus pneumoniae): 0.5 µg/mL (≈ 1.22 µM); MIC (Staphylococcus aureus [3]): 0.5 µg/mL (≈ 1.22 µM); MIC (Staphylococcus aureus [4]): 32 µg/mL (≈ 78.1 µM); MIC (Haemophilus influenzae [5]): 2 µg/mL (≈ 4.88 µM); MIC (Streptococcus): > 64 µg/mL; MIC (Streptococcus pyogenes): 0.25 µg/mL (≈ 0.61 µM); MIC (Staphylococcus aureus [6]): > 64 µg/mL; MIC [7]: 4 µg/mL (≈ 9.77 µM)

**Q.** Which results are given for `CC1=C(C(=O)O)N2C(=O)C(NC(=O)C(N)c3cccc4sccc34)C2SC1` (stereo not drawn)?
**A.** MIC (Staphylococcus aureus [1]): 64 µg/mL (≈ 159 µM); MIC (Haemophilus influenzae [2]): 4 µg/mL (≈ 9.91 µM); MIC (Streptococcus pneumoniae): 1 µg/mL (≈ 2.48 µM); MIC (Staphylococcus aureus [3]): 2 µg/mL (≈ 4.96 µM); MIC (Staphylococcus aureus [4]): 16 µg/mL (≈ 39.7 µM); MIC (Haemophilus influenzae [5]): 2 µg/mL (≈ 4.96 µM); MIC (Streptococcus): 64 µg/mL (≈ 159 µM); MIC (Streptococcus pyogenes): 0.25 µg/mL (≈ 0.62 µM); MIC (Staphylococcus aureus [6]): 64 µg/mL (≈ 159 µM); MIC [7]: 16 µg/mL (≈ 39.7 µM)

**Q.** With `CC1=C(C(=O)O)N2C(=O)C(NC(=O)C(N)c3ccc4sccc4c3)C2SC1` (stereo not drawn) as the compound, how does the MIC (Staphylococcus aureus [1]) read?
**A.** 64 µg/mL (≈ 159 µM)

**Q.** What about the MIC (Haemophilus influenzae [2]) of the same compound?
**A.** 8 µg/mL (≈ 19.8 µM)

**Q.** And the MIC (Streptococcus pneumoniae)?
**A.** 0.5 µg/mL (≈ 1.24 µM)

**Q.** And the MIC (Staphylococcus aureus [3])?
**A.** 0.5 µg/mL (≈ 1.24 µM)

**Q.** And the MIC (Staphylococcus aureus [4])?
**A.** 4 µg/mL (≈ 9.91 µM)

**Q.** What about the MIC (Haemophilus influenzae [5]) of the same compound?
**A.** 4 µg/mL (≈ 9.91 µM)

**Q.** And the MIC (Streptococcus)?
**A.** 64 µg/mL (≈ 159 µM)

**Q.** And the MIC (Streptococcus pyogenes)?
**A.** 0.125 µg/mL (≈ 0.31 µM)

**Q.** And the MIC (Staphylococcus aureus [6])?
**A.** 64 µg/mL (≈ 159 µM)

**Q.** What about the MIC [7] of the same compound?
**A.** 2 µg/mL (≈ 4.96 µM)

**Q.** How did the ED50 (Mus musculus [9]) turn out when `CC(=O)N1CCc2cc(C(N)C(=O)NC3C(=O)N4C(C(=O)O)=C(C)CSC34)ccc21` (stereo not drawn) was run?
**A.** 10.6 mg/kg

**Q.** What about the MIC (Staphylococcus aureus [1]) of the same compound?
**A.** 64 µg/mL (≈ 149 µM)

**Q.** And the MIC (Haemophilus influenzae [2])?
**A.** 16 µg/mL (≈ 37.2 µM)

**Q.** And the ED50 (Mus musculus [10])?
**A.** 2.11 mg/kg

**Q.** What about the MIC (Streptococcus pneumoniae) of the same compound?
**A.** 1 µg/mL (≈ 2.32 µM)

**Q.** And the ED50 (Mus musculus [11])?
**A.** 0.79 mg/kg

**Q.** And the MIC (Staphylococcus aureus [3])?
**A.** 2 µg/mL (≈ 4.65 µM)

**Q.** What about the MIC (Staphylococcus aureus [4]) of the same compound?
**A.** 64 µg/mL (≈ 149 µM)

**Q.** What about the MIC (Haemophilus influenzae [5]) of the same compound?
**A.** 8 µg/mL (≈ 18.6 µM)

**Q.** What about the MIC (Streptococcus) of the same compound?
**A.** 64 µg/mL (≈ 149 µM)

**Q.** And the ED50 (Mus musculus [12])?
**A.** 2.6 mg/kg

**Q.** What about the MIC (Streptococcus pyogenes) of the same compound?
**A.** 1 µg/mL (≈ 2.32 µM)

**Q.** And the ED50 (Mus musculus [13])?
**A.** 0.85 mg/kg

**Q.** What about the MIC (Staphylococcus aureus [6]) of the same compound?
**A.** 64 µg/mL (≈ 149 µM)

**Q.** And the ED50 (Mus musculus [14])?
**A.** 9.3 mg/kg

**Q.** What about the MIC [7] of the same compound?
**A.** 8 µg/mL (≈ 18.6 µM)

**Q.** For `CC1=C(C(=O)O)N2C(=O)[C@@H](NC(=O)[C@H](N)c3ccccc3)[C@H]2SC1` [CEPHALEXIN ANHYDROUS], which ED50 (Mus musculus [9]) is on record?
**A.** 30.5 mg/kg

**Q.** And the MIC (Haemophilus influenzae [2])?
**A.** 8 µg/mL (≈ 23 µM)

**Q.** What about the ED50 (Mus musculus [10]) of the same compound?
**A.** 1.66 mg/kg

**Q.** And the MIC (Streptococcus pneumoniae)?
**A.** 2 µg/mL (≈ 5.76 µM)

**Q.** What about the ED50 (Mus musculus [11]) of the same compound?
**A.** 2.9 mg/kg

**Q.** And the MIC (Staphylococcus aureus [3])?
**A.** 4 µg/mL (≈ 11.5 µM)

**Q.** And the MIC (Haemophilus influenzae [5])?
**A.** 8 µg/mL (≈ 23 µM)

**Q.** And the ED50 (Mus musculus [12])?
**A.** 1.77 mg/kg

**Q.** And the MIC (Streptococcus pyogenes)?
**A.** 0.5 µg/mL (≈ 1.44 µM)

**Q.** And the ED50 (Mus musculus [13])?
**A.** 0.9 mg/kg

**Q.** And the ED50 (Mus musculus [14])?
**A.** 37 mg/kg

**Q.** What about the MIC [7] of the same compound?
**A.** 32 µg/mL (≈ 92.1 µM)
